The nature of this series: Toxicity liver stage against HepG2, at 10uM. It is filed as cell-based. Further details: test concentration 10 uM, cell line HepG2-A16-CD81EGFP. Particulars: human, HepG2-A16-CD81EGFP cells; read-out: INHIBITION
Put shortly:
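Uninfected HepG2-A16-CD81EGFP cells, 3 × 10^3 per well, 1536-well, plated on prespotted compound at 10 μM final, parasite-free screening media added to match infected plates; puromycin 10 μM positive, DMSO 0.5% negative; run in parallel with 48 h PbLuc assay at 37 °C, 5% CO2; viability by CellTiter-Glo luminescence, normalized to controls.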
Turning to `CN1CC[C@H](N(Cc2ccccc2)CC2CC2)C[C@H](O)C1`, the cytotoxicity at 10 µM was -1.47%.

Consider `Cc1ccc(C(=O)N2CC(=O)N(Cc3cccs3)CC(O)C2)cc1` (stereo unspecified), for which the cytotoxicity at 10 µM was -5.46%. The value for `COc1cn(CC(N)=O)c(CSc2nc(C)cc(C)n2)cc1=O` was -30.2%; that for `Cc1nc(OCC(=O)N2CCCC2)cc(-n2cccn2)n1` was 3.99%. Take `COCC1CC2(CCN(C(=O)c3ccc(F)c(Cl)c3)CC2)CO1` (stereo unspecified): the cytotoxicity at 10 µM was -131%. With `CCOC(=O)N1CCN(C(=O)c2sc(-c3ccncc3)nc2C)CC1`, the cytotoxicity at 10 µM is -3.3%. Take `COc1cccc(CC(=O)N2CCC(c3ccn4nccc4n3)CC2)c1`: the cytotoxicity at 10 µM is -3.79%. On to `Cc1nc(=O)c2ccccc2n1C1=CCN(CC(=O)NC(C)C)CC1`, for which the cytotoxicity at 10 µM was -7.99%. Regarding `Cc1c[nH]nc1C1CN(c2cnccn2)CCO1` (stereo unspecified), the cytotoxicity at 10 µM amounted to 4.34%. `Cc1nccc(C2CCCN(S(=O)(=O)N3CCOCC3)C2)n1` (stereo unspecified): the cytotoxicity at 10 µM was 6.08%. As for `Cc1cc(-c2nccs2)nc(C2CCN(Cc3ccccn3)CC2)n1`, the cytotoxicity at 10 µM came to 7.73%.

For `COCC(=O)N1CCC(C)(c2cc(O)[nH]n2)CC1`, the cytotoxicity at 10 µM is -6.92%. As to `Cc1ncc(-c2ccncc2)c(C2CCN(C(=O)c3ccno3)CC2)n1`, the cytotoxicity at 10 µM came to 2.08%. `CNC(=O)C1(CCCc2cnccn2)CCN1CCc1ccccc1` (stereo unspecified): the cytotoxicity at 10 µM was -1.23%. The value for `Cc1cc(C(=O)N(C)C)nc(C2(C)CCCN2c2ccccc2)n1` (stereo unspecified) was 4.89%; that for `O=C1NC2(CCN(CC(=O)N3CCOCC3)CC2)Nc2ccc(Br)cc21` was -0.445%.

For `CNc1cc(C2CN(C(=O)c3ccccc3)CCO2)nc(C)n1` (stereo unspecified), the cytotoxicity at 10 µM was 6.1%. As for `CNC(=O)c1c[nH]nc1C1CCCN1c1ncccn1` (stereo unspecified), the cytotoxicity at 10 µM was determined as 10%.

In the case of `CC(C)n1c(C2CCCN(Cc3ccnn3C)C2)nc2ccccc21` (stereo unspecified), the cytotoxicity at 10 µM was -0.0273%. Consider `O=C(c1cccnc1)N1CCCC(c2cc(C(F)F)n3ncnc3n2)C1` (stereo unspecified), for which the cytotoxicity at 10 µM was 0.745%. Turning to `CC(C)C(C)NC(=O)c1cccn1Cc1cccnc1` (stereo unspecified), the cytotoxicity at 10 µM is -44%. The value for `Cc1ccc(S(=O)(=O)Nc2ccc(-n3ccnc3C)nc2)cc1N(C)C` was -3.78%; that for `COc1ccc(Br)cc1Cn1nc(C(N)=O)ccc1=O` was 8.09%; that for `Cn1cc(C2(C)CN(C(=O)COc3ccccc3F)CCO2)cn1` (stereo unspecified) was 0.814%. On to `CSc1c[nH]nc1NS(=O)(=O)c1ccc(C)c(C)c1`, for which the cytotoxicity at 10 µM amounted to 1.79%. On to `CCC(c1ccc(F)cc1F)S(=O)(=O)CCO` (stereo unspecified), for which the cytotoxicity at 10 µM was -137%.

With `CNC(=O)c1ccc(NC(=O)NC(C)CCc2cccn2C)c(C)c1` (stereo unspecified), the cytotoxicity at 10 µM is 3.75%.

As for `CC(=O)N1CCCN(C(=O)NCC2(c3cccs3)CCCC2)CC1`, the cytotoxicity at 10 µM was 3.23%.

Turning to `CC(C)CC(CO)NS(=O)(=O)Cc1ccon1` (stereo unspecified), the cytotoxicity at 10 µM is -3.33%. Consider `Cc1nnc(C2Cc3ccccc3CN2Cc2nc(C3CC3)no2)o1` (stereo unspecified), for which the cytotoxicity at 10 µM is -13.1%.

Take `Cc1cc(N2CCc3c(ncn3C3CC3)C2)nc(N)n1`: the cytotoxicity at 10 µM is -5.44%.

As to `Cc1nc(C)c(CCNC(=O)NC2CC(=O)N(C(C)(C)C)C2)s1` (stereo unspecified), the cytotoxicity at 10 µM is -1.08%. In the case of `CC(C)(C)NC(=O)C1CSCN1S(=O)(=O)c1ccccc1S(C)(=O)=O` (stereo unspecified), the cytotoxicity at 10 µM is -4.04%. Regarding `NC(=O)NC(=O)CCN1C(=O)CC(Cc2ccc(F)cc2)C1=O` (stereo unspecified), the cytotoxicity at 10 µM is -0.327%. For `CCCN(CC(F)F)c1cc(COC)nc2ncnn12`, the cytotoxicity at 10 µM is -3.22%. As for `Cn1nnnc1SC1CCN(c2ccccc2Cl)C1=O` (stereo unspecified), the cytotoxicity at 10 µM stood at 5.12%. As for `N#Cc1ccc(CNc2cnn(CCN3CCOCC3)c2)cc1`, the cytotoxicity at 10 µM was -5.75%. Turning to `CCNC(=O)CCC(=O)NC1(c2cccc(C(F)(F)F)c2)CCC1`, the cytotoxicity at 10 µM was -39.8%. As to `COc1cc(-n2cccc2)c(Cl)cc1C(=O)NS(C)(=O)=O`, the cytotoxicity at 10 µM is 0.872%. For the molecule `CC(C)c1nc(C2CCCN2CCNS(C)(=O)=O)no1` (stereo unspecified), the cytotoxicity at 10 µM was determined as 3.33%. Take `CC(C1CC1)N(C)C(=O)c1cnc(-c2ccc3c(c2)OCO3)s1` (stereo unspecified): the cytotoxicity at 10 µM was -7.06%. In the case of `O=C(Cc1ccccn1)N1C[C@H]2CN(Cc3ccccn3)C[C@H]2C1`, the cytotoxicity at 10 µM is -108%. As for `CS(=O)(=O)N1CCOCC2(CCN(c3cnccn3)CC2)C1`, the cytotoxicity at 10 µM was -107%. For the molecule `CN(C)C(=O)C1CCC2(CCN(C(=O)Nc3ccccc3)CC2)O1` (stereo unspecified), the cytotoxicity at 10 µM is -106%. `CNC(=O)[C@@]12CCO[C@@H]1CCN(Cc1c(C)noc1C)C2`: the cytotoxicity at 10 µM was -70.5%.

Regarding `Cc1ccc(C(=O)N2C[C@@H]3COC[C@]3(COc3cccnc3)C2)cn1`, the cytotoxicity at 10 µM is -3.91%. Consider `CCO[C@H]1CO[C@@]2(CCCN(S(=O)(=O)c3ccccc3)C2)C1`, for which the cytotoxicity at 10 µM is 4.42%. For `COCCn1ccnc1CN1CCc2[nH]cnc2C1c1ccccn1` (stereo unspecified), the cytotoxicity at 10 µM was -3.3%. Turning to `CNCc1cn(CC2CCN(CC(C)(C)CN3CCCC3)CC2)nn1`, the cytotoxicity at 10 µM is -1.58%.

`Cc1cc2ccccc2n1CCC(=O)N1CCCCC1CCO` (stereo unspecified): the cytotoxicity at 10 µM is 10.4%. Consider `CC(C)OC(=O)N1CCCCC1CCn1cccn1` (stereo unspecified), for which the cytotoxicity at 10 µM was -1.17%. With `CCN(C)S(=O)(=O)NCC1CCN(Cc2ccccc2C)CC1` the figure was -4.93%; with `COc1cccc([C@@H]2CCN(Cc3[nH]nc(C)c3Cl)C[C@H]2O)c1`, -3.26%. The value for `CC(C)(O)c1cn(C2CCN(C(=O)CCc3ccncc3)CC2)nn1` was -5.32%; that for `CN1CC[C@H]2CN(C(=O)c3ccc4sc5c(c4c3)CCNC5=O)C[C@H]21` was -0.193%. As to `CNCc1n[nH]c(=O)n1CC1CCCCC1`, the cytotoxicity at 10 µM is -46.5%. As for `O=C(O)c1cccc(CC2CCN(c3ncc(F)cn3)CC2)c1`, the cytotoxicity at 10 µM is -108%.

Turning to `COCCN1CC2(CCCN(Cc3cc(=O)c(OC)co3)C2)CCC1=O` (stereo unspecified), the cytotoxicity at 10 µM is -40%. Turning to `CN1C(=O)c2ccc(C(=O)N(Cc3cnn(C)c3)C3CC3)cc2C1=O`, the cytotoxicity at 10 µM came out at 5.68%. As for `O=C(N[C@@H]1CCN(c2nc3ccccc3o2)C[C@H]1O)c1cnccn1`, the cytotoxicity at 10 µM stood at 3.52%. With `CCc1cccc(OC2CN(C(=O)[C@@H](N)CCSC)C2)c1` the figure was 0.684%.

With `CCC(CC)Cn1ncc(N2CCOCC2)cc1=O`, the cytotoxicity at 10 µM is -3.46%. `Cc1ncsc1CCC(=O)NCc1csc(N(C)C)n1`: the cytotoxicity at 10 µM stood at 1.31%. For `CCC(C(=O)N(C)CCC1=CCN(C)CC1)c1ccccc1` (stereo unspecified), the cytotoxicity at 10 µM was -10.9%. Turning to `COc1ccc(CC(=O)N2CC[C@H](CO)[C@H](O)C2)c(OC)c1`, the cytotoxicity at 10 µM is -0.392%. As to `N#Cc1cccnc1N1CCCC(CO)(CCOc2ccccc2)C1` (stereo unspecified), the cytotoxicity at 10 µM stood at 3.04%.

As for `Cc1noc(CN2CC(=O)N(C)c3ccccc3C2=O)n1`, the cytotoxicity at 10 µM is -5.03%.

As to `COc1ccc(CN2CCCC(Nc3cccc(F)c3)C2)cc1O` (stereo unspecified), the cytotoxicity at 10 µM came to 5.76%.

In the case of `c1cc2c(cc1CN(Cc1nc(C3CC3)no1)C1CCCC1)OCO2`, the cytotoxicity at 10 µM was -10.6%. For `c1ccc(Cc2nnc(CN3CCCC3Cn3cccn3)o2)cc1` (stereo unspecified), the cytotoxicity at 10 µM was -11.7%. With `COc1c(CNCc2ccccc2Cn2ccnc2)c(C)nn1C` the figure was -9.2%; with `O=C(NCC1CC1)Nc1ccc(OCC(F)(F)F)nc1`, -2.4%; with `Cc1cc(C(=O)NCC(c2ccsc2)N(C)C)no1` (stereo unspecified), -18.3%. For `CN(C)c1cc(CNC(=O)c2cccc(F)c2)ccn1`, the cytotoxicity at 10 µM was -13.5%.

Consider `NC(=O)NC(=O)CN1CCN(c2nccs2)CC1`, for which the cytotoxicity at 10 µM was -17.9%. With `c1ccc(CN2CCCC(Cn3cncn3)C2)nc1` (stereo unspecified), the cytotoxicity at 10 µM was -9.93%. For `Cc1ncsc1C(=O)NCCNc1ncccc1C#N`, the cytotoxicity at 10 µM is -21.5%. For the molecule `Cc1cccc2[nH]cc(CC(=O)N3CCC(Nc4cccnn4)CC3)c12`, the cytotoxicity at 10 µM was -8.45%. On to `CCc1ccc(CNC(=O)N2CCN(Cc3cc(C)no3)CC2)s1`, for which the cytotoxicity at 10 µM amounted to 1.45%. On to `CCc1ncc(CN(C)C(=O)Nc2cccnc2N2CCCC2)s1`, for which the cytotoxicity at 10 µM was -8.43%.

Turning to `Cn1ncc2c(=O)[nH]c(CN3CCCC3Cc3ccccc3)nc21` (stereo unspecified), the cytotoxicity at 10 µM is -6.56%. The value for `CC(C)c1ncncc1C(=O)N1CCCN(Cc2cccs2)CC1` was -7.42%; that for `O=C(NCc1cc[nH]n1)NCC(c1ccc(F)cc1)N1CCOCC1` (stereo unspecified) was -7.77%; that for `Cc1nc(-c2ccc(CO)cc2)cc(C2CCNCC2)n1` was 12.3%.

For the molecule `Cn1ccc(C(=O)N2C[C@@H]3CCN(c4cnccn4)C[C@@H]3C2)n1`, the cytotoxicity at 10 µM was -106%.

Consider `CN(C)C(=O)CO[C@H]1CO[C@@]2(CCN(Cc3ccsc3)C2)C1`, for which the cytotoxicity at 10 µM was -111%. For `CN(C)C(C)(C)CNCc1cn(C)nc1-c1cccnc1`, the cytotoxicity at 10 µM is 11.8%.

For the molecule `N#Cc1ccc(C(=O)N2CC[C@H]3[C@@H]2CCC(=O)N3c2cccnc2)cc1`, the cytotoxicity at 10 µM is 1.77%. In the case of `Cc1ccc2c(c1)CN(C(=O)c1ccccc1F)C(CN(C)C)CO2` (stereo unspecified), the cytotoxicity at 10 µM worked out at 4.66%. The value for `Cc1cc(CN2CC[C@H]3C(=O)N(c4ccsc4)CCO[C@H]3C2)no1` was -69.2%; that for `O=C(NC[C@]12COC[C@H]1CN(Cc1nccs1)C2)c1ccccc1` was -11.8%; that for `COCCN1C(=O)CC(c2cccnc2)C12CCN(C(=O)C1CC1)CC2` (stereo unspecified) was -104%.

For the molecule `O=C(c1ccco1)N1CC[C@@H](N2CCOCC2)[C@@H]1Cc1ccncc1`, the cytotoxicity at 10 µM is -78.2%. Consider `CC(C)c1nn(C)cc1CNCc1ccnc(N(C)C)c1`, for which the cytotoxicity at 10 µM is -0.431%.

Regarding `CC(C)N1CCc2c(CNC(=O)c3nccn3C)cncc2C1`, the cytotoxicity at 10 µM is -106%. With `CC(C)NC(=O)[C@H]1C[C@H]2CN(C(=O)NC(C)C)C[C@@H]1O2` the figure was -105%.

The values above are taken from ChEMBL document CHEMBL4513216, “Probing the Open Global Health Chemical Diversity Library for Multistage-Active Starting Points for Next-Generation Antimalarials” (ACS Infect Dis, 2020).
